Experimental data taken from ChEMBL document CHEMBL1949566 (Bioorg Med Chem Lett, 2012).
Activity calls are given as the source filed them. No cut-off for these calls is given here.

Columns and labels:
Rattus norvegicus [1] = test: Ratio of losartan ED50 to compound ED50 for antihypertensive activity in iv dosed pithed rat model assessed as inhibition of angiotensin 2-induced pressor response; format: functional
Rattus norvegicus [2] = test: Antihypertensive activity in iv dosed pithed rat model assessed as inhibition of angiotensin 2-induced pressor response by gould pressure transducer-coupled grass polygraphy; format: functional
In short: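 Pithed rats had blood pressure recorded by an arterial catheter to a pressure transducer/polygraph. After about 60 min of stabilization, AngII (100 ng/kg iv) was given three times at 15 min intervals to set a basal pressor response. Compound was then given iv, followed by AngII 100 ng/kg iv. ED50 for 50% inhibition of maximal pressor response came from the dose–pressure curve.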

[3] = Displacement of [125I]angiotensin 2 from angiotensin 2 receptor type 1 in Sprague-Dawley rat adrenal cortex membranes after 60 mins by gamma counting; format: cell membranes, Membrane
In short: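 Adrenal cortex membranes came from male Sprague–Dawley rats (200–250 g); the pellet was taken by differential centrifugation up to 100,000 g. Membranes (60–70 µg protein/assay) were suspended in 50 mM Tris–HCl, 10 mM MgCl2, 0.25% BSA, pH 7.4, with [125I]AngII (0.05 nM) and test compound (3×10^-12 to 10^-6 M, DMSO). Incubation ran 60 min at 25 °C and ended by GF/B filtration. IC50 is 50% inhibition of binding.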

[4] = molecular target: T1, Type-1 angiotensin II receptor (Oryctolagus cuniculus, UniProt P34976); test: Antagonist activity at angiotensin 2 receptor type 1 in New Zealand White rabbit descending thoracic aorta rings assessed as inhibition of angiotensin 2-induced contraction preincubated for 30 mins prior angiotensin 2 challenge; format: functional, tissue-based
T1 sequence (P34976 whole entry): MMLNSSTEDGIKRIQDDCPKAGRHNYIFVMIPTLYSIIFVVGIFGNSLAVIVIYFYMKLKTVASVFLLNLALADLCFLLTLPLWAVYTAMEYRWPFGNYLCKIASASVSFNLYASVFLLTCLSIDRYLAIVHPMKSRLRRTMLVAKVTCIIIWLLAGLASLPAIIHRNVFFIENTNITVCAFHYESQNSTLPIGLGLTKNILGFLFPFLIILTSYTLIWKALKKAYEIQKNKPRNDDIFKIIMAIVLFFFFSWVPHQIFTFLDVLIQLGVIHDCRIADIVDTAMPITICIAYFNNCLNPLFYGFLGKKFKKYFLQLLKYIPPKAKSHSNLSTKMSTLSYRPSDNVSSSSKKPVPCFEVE
In short: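 Aortic rings held at 2 g resting tension and equilibrated 60 min with repeated washing in Krebs bicarbonate solution. Responsiveness was checked with AngII, then a control cumulative AngII concentration–contractile response curve was run. After washout, test substance was incubated 30 min and a second AngII curve obtained.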

Rattus norvegicus [5] = test: Antihypertensive activity in conscious spontaneously hypertensive rat assessed as decrease in mean arterial blood pressure at 10 mg/kg, po up to 24 hrs; format: functional, organism-based; design: dose 10 mg/kg; details: Artery
In short: (§1)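 SHRs were acclimatized 10 weeks, then habituated for 7 days to 37 °C chamber prewarming for 10 min, restraint and a tail cuff with pulse sensor. After stabilization, 10 mg/kg was given orally.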

[6] = molecular target: T2, Type-1 angiotensin II receptor (Oryctolagus cuniculus) (UniProt P34976); test: Antagonist activity at angiotensin 2 receptor type 1 in New Zealand White rabbit descending thoracic aorta rings assessed as inhibition of noradrenaline-induced contraction preincubated for 30 mins prior noradrenaline challenge; format: functional, tissue-based
T2 sequence (whole entry): T1 sequence (P34976 whole entry)

Rattus norvegicus [7] = test: Antihypertensive activity in furosemide treated rat high-renin model assessed as decrease in mean arterial pressure at 10 mg/kg, po up to 8 hrs; format: functional, organism-based; design: dose 10 mg/kg; details: Artery
In short: (§2)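 Furosemide 10 mg/kg sc was given 20 and 2 h before the experiment, with food and water withdrawn for 24 h. Mean arterial pressure and heart rate were recorded by polygraph. After about 60 min of stabilization, 10 mg/kg was given orally. Readings were taken at 20, 40 and 60 min, then every 30 min to 8 h.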

Rattus norvegicus [8] = species: Rattus norvegicus; test: Ratio of losartan IC50 to compound IC50 for displacement of [125I]angiotensin 2 from angiotensin 2 receptor type 1 in Sprague-Dawley rat adrenal cortex membranes; format: cell membranes; details: Membrane
[9] = molecular target: T2, Type-1 angiotensin II receptor (Oryctolagus cuniculus); test: Ratio of losartan IC50 to compound IC50 for antagonist activity at angiotensin 2 receptor type 1 in New Zealand White rabbit descending thoracic aorta rings; format: functional, tissue-based
[10] = molecular target: T2, Type-1 angiotensin II receptor (Oryctolagus cuniculus); test: Antagonist activity at angiotensin 2 receptor type 1 in New Zealand White rabbit descending thoracic aorta rings assessed as inhibition of KCl-induced contraction preincubated for 30 mins prior KCl challenge; format: functional, tissue-based
Rattus norvegicus [11] = test: Antihypertensive activity in conscious spontaneously hypertensive rat assessed as decrease in mean arterial blood pressure at 10 mg/kg, po up to 5 hrs; format: functional, organism-based; design: dose 10 mg/kg; details: Artery; in short: as §1
Rattus norvegicus [12] = species: Rattus norvegicus; test: Displacement of [125I]angiotensin 2 from angiotensin 2 receptor type 1 in Sprague-Dawley rat adrenal cortex membranes at 10 uM after 60 mins by gamma counting; format: cell membranes; details: Membrane
Rattus norvegicus [13] = test: Antihypertensive activity in conscious spontaneously hypertensive rat assessed as decrease in mean arterial blood pressure at 10 mg/kg, po at 5 hrs post dose; format: functional, Artery; design: scale not given: the % may be the effect or the level left; in short: as §1
[14] = Toxicity in po dosed mouse assessed maximum tolerated dose; format: organism-based; details: in vivo
In short: (§3)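 Maximum tolerated dose from a single oral administration.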

[15] = Oral steady-state volume of distribution in Sprague-Dawley rat at 3 mg/kg; format: ADME, organism-based; design: dose 3 mg/kg; details: in vivo, read-out: Vss/F
In short: (§4)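 Male Sprague–Dawley rats (n = 7) given a single oral dose of 3 mg/kg. AUC, Cmax, Tmax, t1/2, Cl/F and Vss/F were derived from plasma profiles and reported as mean ± S.D.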

[16] = Half life in Sprague-Dawley rat at 3 mg/kg, po; format: ADME, organism-based; design: dose 3 mg/kg, route oral; details: in vivo; in short: as §4
Rattus norvegicus [17] = test: Drug excretion in Sprague-Dawley rat at 3 mg/kg, po; format: ADME, organism-based; design: dose 3 mg/kg, route oral; details: in vivo
[18] = Toxicity in po dosed rat assessed maximum tolerated dose; format: organism-based; details: in vivo; in short: as §3
[19] = Apparent oral clearance in Sprague-Dawley rat at 3 mg/kg; format: ADME, organism-based; design: dose 3 mg/kg, route oral; details: in vivo; in short: as §4
[20] = Cmax in Sprague-Dawley rat at 3 mg/kg, po; format: ADME, organism-based; design: dose 3 mg/kg, route oral; details: in vivo; in short: as §4
[21] = AUC in Sprague-Dawley rat at 3 mg/kg, po; format: ADME, organism-based; design: dose 3 mg/kg, route oral; details: plasma; in short: as §4
[22] = Tmax in Sprague-Dawley rat at 3 mg/kg, po; format: ADME, organism-based; design: dose 3 mg/kg, route oral; details: in vivo; in short: as §4
Rattus norvegicus [23] = test: Effect on basal heart rate in furosemide treated rat high-renin model at 10 mg/kg, po up to 8 hrs; format: ADME, organism-based; design: dose 10 mg/kg, route oral; details: in vivo; in short: as §2

| IC50 [3] | IC50 [4] | Structure (SMILES) | ED50 (Rattus norvegicus [2]) | other results |
| --- | --- | --- | --- | --- |
| 23 nM |  | CCCCc1nc(C)c(CC(=O)N2CCOCC2)c(=O)n1Cc1ccc(-c2ccccc2-c2nnn[nH]2)cc1 | 0.018 mg/kg | Ratio ED50 (Rattus norvegicus [1]): 19 |
| 72.6 nM | 13.1 nM | CCCCc1nc(C)c(CCC(=O)N2CC(C)OC(C)C2)c(=O)n1Cc1ccc(-c2ccccc2-c2nnn[nH]2)cc1 (stereo unspecified) | 0.228 mg/kg |  |
|  | 4.69 nM | CCCc1nc(C)c(CC(=O)N(CC)CC)c(=O)n1Cc1ccc(-c2ccccc2-c2nnn[nH]2)cc1 |  |  |
| 17 nM |  | CCCCc1nc(C)c(CC(=O)N2CCC[C@H]2C(N)=O)c(=O)n1Cc1ccc(-c2ccccc2-c2nnn[nH]2)cc1 | 0.023 mg/kg |  |
| 6.27 nM | 1.31 nM | CCCCc1nc(C)c(CC(=S)N(CC)CC)c(=O)n1Cc1ccc(-c2ccccc2-c2nnn[nH]2)cc1 | 0.023 mg/kg |  |
| 64.7 nM |  | CCCCc1nc(C)c(CCC(=O)N2CCCCC2)c(=O)n1Cc1ccc(-c2ccccc2-c2nnn[nH]2)cc1 | 0.164 mg/kg |  |
| 60 nM |  | CCCCc1nc(C)c(CCC(=O)N2CCOCC2)c(=O)n1Cc1ccc(-c2ccccc2-c2nnn[nH]2)cc1 | 0.143 mg/kg |  |
| 8.04 nM | 6.11 nM | CCCCc1nc(C)c(CC(=S)N2CCCCCC2)c(=O)n1Cc1ccc(-c2ccccc2-c2nnn[nH]2)cc1 | 0.034 mg/kg |  |
|  |  | CCCCc1nc(C)c(CC(=S)N(C)C)c(=O)n1Cc1ccc(-c2ccccc2-c2nnn[nH]2)cc1 [listing 1 of 2 here] |  | Activity (Rattus norvegicus [5]): Active; inhibition [6]: inactive; Activity (Rattus norvegicus [7]): Active; Ratio IC50 (Rattus norvegicus [8]): 615; Ratio IC50 [9]: 145; inhibition [10]: inactive; Activity (Rattus norvegicus [11]): Active |
| 70.5 nM |  | CCCCc1nc(C)c(CCC(=O)N2CCCC2)c(=O)n1Cc1ccc(-c2ccccc2-c2nnn[nH]2)cc1 | 0.206 mg/kg |  |
| 131 nM | 2.51 nM | CCCCc1nc(C)c(CCC(=O)OCC)c(=O)n1Cc1ccc(-c2ccccc2-c2nnn[nH]2)cc1 | 0.066 mg/kg |  |
|  |  | CCCCc1nc(C)c(CC(=O)N(C)C)c(=O)n1Cc1ccc(-c2ccccc2-c2nnn[nH]2)cc1 | 0.018 mg/kg | inhibition (Rattus norvegicus [12]): 71.7%; Ratio ED50 (Rattus norvegicus [1]): 19 |
| 59.3 nM |  | CCCCc1nc(C)c(CC(=O)N2CCC[C@H]2C(=O)OC)c(=O)n1Cc1ccc(-c2ccccc2-c2nnn[nH]2)cc1 | 0.043 mg/kg |  |
| 63.3 nM |  | CCCCc1nc(C)c(CC(=O)N2CCCCC2)c(=O)n1Cc1ccc(-c2ccccc2-c2nnn[nH]2)cc1 | 0.063 mg/kg | inhibition (Rattus norvegicus [12]): 71.7% |
| 66.2 nM |  | CCCCc1nc(C)c(CC(=O)OCC)c(=O)n1Cc1ccc(-c2ccccc2-c2nnn[nH]2)cc1 | 0.108 mg/kg |  |
|  |  | CCCCc1nc(C)c(CC(=S)N(C)C)c(=O)n1Cc1ccc(-c2ccccc2-c2nnn[n-]2)cc1.O.O.O.[K+] |  | Activity (Rattus norvegicus [13]): 75%; MTD [14]: > 2000 mg/kg; Vd/F [15]: 37.3 L/kg; half-life [16]: 5.3 h; Ae (Rattus norvegicus [17]): Active; MTD [18]: > 2000 mg/kg; CL/F [19]: 84 mL/min/kg; Cmax [20]: 242 ng/mL; AUC [21]: 678 ng·h/mL; Tmax [22]: 6 min; Activity (Rattus norvegicus [23]): Non-toxic |
| 58.5 nM |  | CCCCc1nc(C)c(CCC(=O)N2CCC[C@H]2C(=O)OC)c(=O)n1Cc1ccc(-c2ccccc2-c2nnn[nH]2)cc1 | 0.063 mg/kg |  |
| 59.2 nM | 1.58 nM | CCCCc1nc(C)c(CC(=O)N2CCCC2)c(=O)n1Cc1ccc(-c2ccccc2-c2nnn[nH]2)cc1 | 0.056 mg/kg | inhibition (Rattus norvegicus [12]): 76.7% |
| 9 nM |  | CCCCc1nc(C)c(CC(=O)N2CCSCC2)c(=O)n1Cc1ccc(-c2ccccc2-c2nnn[nH]2)cc1 | 0.038 mg/kg |  |
| 306 nM |  | CCCCc1nc(C)c(CCC(=O)O)c(=O)n1Cc1ccc(-c2ccccc2-c2nnn[nH]2)cc1 | 0.094 mg/kg | inhibition (Rattus norvegicus [12]): 27.9% |
|  | 27.1 nM | CCCc1nc(C)c(CC(=O)O)c(=O)n1Cc1ccc(-c2ccccc2-c2nnn[nH]2)cc1 |  |  |
| 24 nM | 1.03 nM | CCCCc1nc(C)c(CC(=O)N2CC(C)OC(C)C2)c(=O)n1Cc1ccc(-c2ccccc2-c2nnn[nH]2)cc1 (stereo unspecified) | 0.029 mg/kg |  |
|  | 30.8 nM | CCCCc1nc(C)c(CC(=O)N(CC)CC)c(=O)n1Cc1ccc(-c2ccccc2-c2nnn[nH]2)cc1 | 0.089 mg/kg |  |
| 80 nM |  | CCCCc1nc(Cl)c(CO)n1Cc1ccc(-c2ccccc2-c2nnn[nH]2)cc1 [LOSARTAN] | 0.336 mg/kg |  |
| 431 nM |  | CCCCc1nc(C)c(CC(=O)O)c(=O)n1Cc1ccc(-c2ccccc2-c2nnn[nH]2)cc1 | 0.13 mg/kg | inhibition (Rattus norvegicus [12]): 3.65% |
| 28 nM |  | CCCCc1nc(C)c(CCC(=O)N2CCSCC2)c(=O)n1Cc1ccc(-c2ccccc2-c2nnn[nH]2)cc1 | 0.204 mg/kg |  |

| Structure (SMILES) | IC50 [3] | IC50 [4] | ED50 (Rattus norvegicus [2]) | other results |
| --- | --- | --- | --- | --- |
| CCCCc1nc(C)c(CC(=S)N(C)C)c(=O)n1Cc1ccc(-c2ccccc2-c2nnn[nH]2)cc1 [listing 2 of 2 here] | 0.13 nM | 0.42 nM | 0.018 mg/kg | Ratio ED50 (Rattus norvegicus [1]): 19 |
| CCCCc1nc(C)c(CC(=O)N2CCN(C)CC2)c(=O)n1Cc1ccc(-c2ccccc2-c2nnn[nH]2)cc1 | 19 nM |  |  |  |
